Test results published in ChEMBL document CHEMBL1687810, “Oritavancin disrupts membrane integrity of Staphylococcus aureus and vancomycin-resistant enterococci to effect rapid bacterial killing” (2010).
Values after ≈ are worked out from the molar mass of the structure shown. Active and inactive are the calls of the source.

Experiments:
Staphylococcus aureus [1] = test: Antimicrobial activity against heterogeneous vancomycin-intermediate resistant Staphylococcus aureus ATCC 700698; type: functional
Staphylococcus aureus [2] = test: Bactericidal activity against heterogeneous vancomycin-intermediate resistant Staphylococcus aureus ATCC 700698 at 16 ug/ml within 30 mins; type: functional, organism-based
In short: (§1)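 Short-duration time-kill of hVISA ATCC 700698 under conditions similar to the membrane assays, without polysorbate-80, with drug at 4, 8 or 16 μg/ml; viable counts as change in log CFU from time zero over 30 min. Bactericidal defined as ≥3 log CFU decrease; detection limit 200 CFU; three independent experiments.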

Staphylococcus aureus [3] = test: Induction of membrane depolarization in heterogeneous vancomycin-intermediate resistant Staphylococcus aureus ATCC 700698 at 16 ug/mL using DiSC3(5) dye by fluorimetric assay; type: functional, organism-based
Staphylococcus aureus [4] = test: Increase in membrane permeability in heterogeneous vancomycin-intermediate resistant Staphylococcus aureus ATCC 700698 at 16 ug/mL using SYTO9 staining by fluorimetric assay; type: functional, organism-based
Staphylococcus aureus [5] = test: Bactericidal activity against heterogeneous vancomycin-intermediate resistant Staphylococcus aureus ATCC 700698 assessed as reduction in bacterial count at 8 ug/ml within 30 mins; type: functional; in short: as §1
Staphylococcus aureus [6] = test: Bactericidal activity against heterogeneous vancomycin-intermediate resistant Staphylococcus aureus ATCC 700698 assessed as reduction in bacterial count at 4 ug/ml within 30 mins; type: functional; in short: as §1
Staphylococcus aureus [7] = test: Induction of membrane depolarization in heterogeneous vancomycin-intermediate resistant Staphylococcus aureus ATCC 700698 using DiSC3(5) dye by fluorimetric assay; type: functional, organism-based
Staphylococcus aureus [8] = test: Increase in membrane permeability in heterogeneous vancomycin-intermediate resistant Staphylococcus aureus ATCC 700698 using SYTO9 staining by fluorimetric assay; type: functional, organism-based
Enterococcus = test: Antimicrobial activity against vancomycin-resistant Enterococcus; type: functional
Staphylococcus aureus [9] = test: Antimicrobial activity against heterogeneous vancomycin-intermediate resistant Staphylococcus aureus; type: functional
Staphylococcus aureus [10] = test: Bactericidal activity against heterogeneous vancomycin-intermediate resistant Staphylococcus aureus ATCC 700698 assessed as reduction in bacterial count at 16 ug/ml within 30 mins; type: functional; in short: as §1
Staphylococcus aureus [11] = test: Antimicrobial activity against vancomycin-resistant Staphylococcus aureus; type: functional
Staphylococcus aureus [12] = test: Antimicrobial activity against vancomycin-intermediate resistant Staphylococcus aureus; type: functional

Structure (SMILES)	MIC (Staphylococcus aureus [1])	Activity (Staphylococcus aureus [2])	Activity (Staphylococcus aureus [3])	Activity (Staphylococcus aureus [4])	log10cfu (Staphylococcus aureus [5])	log10cfu (Staphylococcus aureus [6])	Activity (Staphylococcus aureus [7])	Activity (Staphylococcus aureus [8])	MIC (Enterococcus)	MIC (Staphylococcus aureus [9])	log10cfu (Staphylococcus aureus [10])	MIC (Staphylococcus aureus [11])	MIC (Staphylococcus aureus [12])
CN[C@H](CC(C)C)C(=O)N[C@H]1C(=O)N[C@@H](CC(N)=O)C(=O)N[C@H]2C(=O)N[C@H]3C(=O)N[C@H](C(=O)N[C@H](C(=O)O)c4cc(O)cc(O)c4-c4cc3ccc4O)[C@H](O[C@H]3C[C@](C)(N)[C@@H](O)[C@H](C)O3)c3ccc(c(Cl)c3)Oc3cc2cc(c3O[C@@H]2O[C@H](CO)[C@@H](O)[C@H](O)[C@H]2O[C@H]2C[C@](C)(N)[C@@H](O)[C@H](C)O2)Oc2ccc(cc2Cl)[C@H]1O [CHLOROEREMOMYCIN]	1 µg/mL (≈ 0.628 µM)	inactive	inactive	inactive									
CN[C@H](CC(C)C)C(=O)N[C@H]1C(=O)N[C@@H](CC(N)=O)C(=O)N[C@H]2C(=O)N[C@H]3C(=O)N[C@H](C(=O)N[C@H](C(=O)O)c4cc(O)cc(O)c4-c4cc3ccc4O)[C@H](O[C@H]3C[C@](C)(N)[C@@H](O)[C@H](C)O3)c3ccc(c(Cl)c3)Oc3cc2cc(c3O[C@@H]2O[C@H](CO)[C@@H](O)[C@H](O)[C@H]2O[C@H]2C[C@](C)(NCc3ccc(-c4ccc(Cl)cc4)cc3)[C@@H](O)[C@H](C)O2)Oc2ccc(cc2Cl)[C@H]1O [ORITAVANCIN]	1 µg/mL (≈ 0.558 µM)				>=3	>=3	Dose-dependent effect	Dose-dependent effect	0.25 µg/mL (≈ 0.139 µM)	0.25 µg/mL (≈ 0.139 µM)	>=3	0.25 µg/mL (≈ 0.139 µM)	0.25 µg/mL (≈ 0.139 µM)
CN[C@H](CC(C)C)C(=O)N[C@H]1C(=O)N[C@@H](CC(N)=O)C(=O)N[C@H]2C(=O)N[C@H]3C(=O)N[C@H](C(=O)N[C@H](C(=O)O)c4cc(O)cc(O)c4-c4cc3ccc4O)[C@H](O)c3ccc(c(Cl)c3)Oc3cc2cc(c3O[C@@H]2O[C@H](CO)[C@@H](O)[C@H](O)[C@H]2O[C@H]2C[C@](C)(N)[C@H](O)[C@H](C)O2)Oc2ccc(cc2Cl)[C@H]1O		inactive	inactive	inactive									
